zVAD death inh: blocks zVAD induced death of L929 cells | L929 zVAD necroptosis rescue, ATP luminescence, 24 h; with zVAD 60 µM | viability rescue, % at 10 µM | 220,000 compounds, 0.38% hits | AID 1377;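 active = activation, scaled between plate controls, above about 75%, limit read from the data; inactive = activation under that limit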
M18AAP inhibitor: PfM18AAP enzyme inhibition. recombinant PfM18AAP, H-Glu-NHMec fluorogenic cleavage. inhibition, % at 7.35 µM. 290,000 compounds, 1.2% hits;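 active = inhibition above the campaign mean inhibition over all tested compounds plus 3 SD, cut at about 28% in these data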
p97 inhibitor: human p97 ATPase inhibition | inhibition, % at 8 µM | 220,000 compounds, 0.42% hits | AID 1481 | recombinant p97 ATPase, Kinase-Glo ATP luminescence, 3 h | P55072; in the data active = inhibition above about 15%
Target sequence (P55072 whole entry, looked up): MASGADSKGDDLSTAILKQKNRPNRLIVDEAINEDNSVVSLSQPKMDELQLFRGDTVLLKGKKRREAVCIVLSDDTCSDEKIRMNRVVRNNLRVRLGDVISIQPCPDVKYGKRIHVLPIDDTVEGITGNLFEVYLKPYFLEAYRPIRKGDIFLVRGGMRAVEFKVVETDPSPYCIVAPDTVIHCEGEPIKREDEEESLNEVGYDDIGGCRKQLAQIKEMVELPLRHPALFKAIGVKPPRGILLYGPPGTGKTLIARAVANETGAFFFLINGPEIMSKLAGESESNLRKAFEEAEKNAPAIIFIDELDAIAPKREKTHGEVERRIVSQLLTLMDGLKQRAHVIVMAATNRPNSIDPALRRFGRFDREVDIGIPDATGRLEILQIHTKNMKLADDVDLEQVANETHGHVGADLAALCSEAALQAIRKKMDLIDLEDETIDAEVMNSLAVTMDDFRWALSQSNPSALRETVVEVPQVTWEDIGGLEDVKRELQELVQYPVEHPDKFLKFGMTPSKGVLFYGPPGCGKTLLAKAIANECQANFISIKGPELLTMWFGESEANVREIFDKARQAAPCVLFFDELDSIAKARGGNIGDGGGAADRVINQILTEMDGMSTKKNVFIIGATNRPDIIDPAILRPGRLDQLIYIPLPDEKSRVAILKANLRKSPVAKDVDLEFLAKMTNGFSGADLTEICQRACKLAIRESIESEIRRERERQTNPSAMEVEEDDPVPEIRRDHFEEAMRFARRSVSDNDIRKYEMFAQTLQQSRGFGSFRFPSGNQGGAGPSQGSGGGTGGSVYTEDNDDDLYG
Wee1 degr inh: blocks degradation of human Wee1 kinase. 220,000 compounds, 1.2% hits. HeLa Luc-Wee1K328M stability, luciferase luminescence; 100% = proteasome inhibitor MG132 effect. reporter increase, % at 5 µM. P30291;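 active = activation above the mean of all tested compounds plus 3 SD, set per screening run, cut at about 8.8% in these data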;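 also: cells exposed to compound for 20 h before luminescence read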
TNF death inh: TNF-alpha cell death inhibition in Jurkat FADD-/- cells | Jurkat FADD-/- TNF necroptosis rescue, ATP luminescence, 24 h; 0 = TNF only, 100 = no-TNF cells | activation (protection from cell death), % at 10 µM | 220,000 compounds, 0.068% hits | AID 463075;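 active = activation, meaning protection from cell death, of at least 50% relative to plate controls; inactive = activation below 50%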;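 also: necroptosis triggered by 40 ng/mL TNF-alpha added together with compound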
RBBP9 inhibitor: blocks human serine hydrolase RBBP9; O75884; recombinant RBBP9, FP-Rh probe fluorescence polarization; inhibition, % at 7.94 µM; 220,000 compounds, 0.2% hits;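 active = inhibition above the campaign mean of all tested compounds plus 3 SD, cut at about 14% in these data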
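Assay system: recombinant human RBBP9; Reagent: Serine-hydrolase probe FP-Rh, 375 nM pre-mixing; Doses: 7.94 µM single dose, 0.794% DMSO; Incubation: 30 min then 45 min, 25 °C; Detection: fluorescence polarization (mP), excitation 525 nm, emission 598 nm; Evaluation: percent inhibition from mP, scaled between DMSO and no-protein wells.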
Each line names hits and unclear results; the compound was inactive in the other large screens. This is a sample that favours compounds with a hit; in the whole collection about 2.7% have one here.

O=C(O)c1cc2c(s1)-c1ccccc1CC2	none
O=c1[nH]c2cc3c(cc2cc1CN(Cc1cccs1)Cc1nnnn1Cc1ccco1)OCCO3	M18AAP inhibitor 31
COC(=O)c1c(NC(=O)CSc2ccccc2N)sc(C)c1C	none
CCC/C=N/Nc1nc2ccccc2s1	M18AAP inhibitor 35.3
Cn1cccc1-c1nc2ccc(NC(=O)c3ccc([N+](=O)[O-])cc3)cc2[nH]1	none
COc1cc(/C=C2\C(=N)N3N=CSC3=NC2=O)ccc1OS(=O)(=O)c1ccccc1[N+](=O)[O-]	M18AAP inhibitor 29.1 (no result: zVAD death inh, p97 inhibitor, Wee1 degr inh, TNF death inh, RBBP9 inhibitor)
COc1ccc(NC(=O)Nc2cccc(OC)c2)cc1	none
COc1ccccc1CN(Cc1cc2cc3c(cc2[nH]c1=O)OCCO3)Cc1nnnn1Cc1ccco1	none
Fc1ccccc1Nc1nc2c(s1)CCc1ccccc1-2	M18AAP inhibitor 42
CC(Sc1nnc(NCc2ccccc2)s1)C(=O)Nc1ccc2c(c1)C(=O)c1ccccc1C2=O (centres undefined)	TNF death inh 80.3
COc1ccc(OC)c(C(=O)N2CCC(n3nccc3NC(=O)CC(C)C)CC2)c1	none (no result: zVAD death inh, p97 inhibitor, Wee1 degr inh, TNF death inh, RBBP9 inhibitor)
CCc1ccccc1NC(=S)N1N=CCC1c1ccccc1 (centres undefined)	Wee1 degr inh 8.8
O=C1CSC(c2ccc([N+](=O)[O-])cc2)N1c1ccc(O)cc1 (centres undefined)	none (no result: zVAD death inh, p97 inhibitor, Wee1 degr inh, TNF death inh, RBBP9 inhibitor)
CCOc1ccccc1N(CC(=O)NCCSc1ccccc1)S(C)(=O)=O	Wee1 degr inh 9.1
CN(CCOc1ccccc1)c1ccc(S(=O)(=O)N2CCCCC2)cn1	none
COc1ccc2c(c1)C(=O)CC(O)(C(F)F)O2 (centres undefined)	Wee1 degr inh 9.8
O=C(OCc1ccc([N+](=O)[O-])cc1)c1cc(=O)c2ccccc2o1	none (no result: zVAD death inh, p97 inhibitor, Wee1 degr inh, TNF death inh, RBBP9 inhibitor)
N#C/C(=C\c1ccc(OCc2cccc(C(=O)O)c2)cc1)C(=O)NCc1ccco1	Wee1 degr inh 9.2
O=C(COc1ccc2c(c1)CCC2)N1CCN(c2ccccc2F)CC1	Wee1 degr inh 10
COc1cc(C2C(C#N)=C(N)N(c3ccc(F)cc3)C3=C2S(=O)(=O)CC3)ccc1O (centres undefined)	Wee1 degr inh 9.6
Cc1c(C(=O)N(C)C)sc(NC(=O)c2cccc([N+](=O)[O-])c2)c1C#N	Wee1 degr inh 10
COc1cc2c(C(=O)OCCN(C)C)c(CSc3ccccc3)n(C)c2cc1Br	Wee1 degr inh 10
Clc1ccc(CNc2ccc(CNc3ncn[nH]3)cc2)cc1	M18AAP inhibitor 37
Cn1cccc1-c1nc2ccc(NC(=O)c3ccccc3)cc2[nH]1	Wee1 degr inh 10.2
CC(=O)Nc1ccc(Sc2ncccc2C(=O)Nc2cc(Cl)cc(Cl)c2)cn1	zVAD death inh 89.4
CCOC(=O)c1ccccc1NC(=O)CN(c1ccccc1OCC)S(C)(=O)=O	none
COc1cc(CNCc2ccccc2)c(Br)cc1OC1CCCC1	none
Cc1cccc(NC(=O)COC(=O)c2cc3ccccc3oc2=O)c1	Wee1 degr inh 8.9
C/C(CC(=O)N1CCCC1)=N\NC(=O)c1cc2ccccc2cc1O	Wee1 degr inh 12.4
Cc1ccc(C(c2nnnn2C2CCCC2)N2CCc3ccccc32)cc1 (centres undefined)	Wee1 degr inh 9.1
Cc1ccccc1C(=O)NC1CCN(Cc2nnnn2Cc2ccccc2)CC1	none
O=C(CCn1nnc2ccccc21)OCC(=O)c1ccc(F)cc1	none (no result: zVAD death inh, p97 inhibitor, Wee1 degr inh, TNF death inh, RBBP9 inhibitor)
Cc1sc(NC(=O)CCCC(=O)O)c(C#N)c1C	M18AAP inhibitor 30
CC(C)(C)C(=O)Nc1sc2c(c1C#N)CCN(Cc1ccccc1)C2	M18AAP inhibitor 29 (no result: zVAD death inh, p97 inhibitor, Wee1 degr inh, TNF death inh, RBBP9 inhibitor)
N#Cc1cc(S(=O)(=O)c2ccc(Cl)cc2)c(N)[nH]c1=O	Wee1 degr inh 11
Clc1ccc(CNc2ccc(CNc3ncn[nH]3)cc2)c(Cl)c1	M18AAP inhibitor 28
CNC(=O)COC(=O)c1ccc(-c2nc3ccccc3s2)s1	none
Nc1cc(S(=O)(=O)Nc2ccc(Br)cc2)ccc1Cl	Wee1 degr inh 9.4
COC(=O)c1c(C)n(-c2ccccc2)c2ccc(O)cc12	none
O=c1[nH]c2cc3c(cc2cc1CN(Cc1cccnc1)Cc1nnnn1Cc1ccco1)OCCO3	M18AAP inhibitor 28
Cc1c(Cl)cn2c(=O)cc(CN3CCN(c4ccc(F)cc4)CC3)nc2c1Cl	none
CCOc1ccc(C(=O)NC(=S)Nc2cccc(S(=O)(=O)NC3=NCCC3)c2)cc1	Wee1 degr inh 9.5
NC(=O)Cc1ncc(C(F)(F)F)cc1Cl	none
CCN1CCc2nc(N)sc2C1	M18AAP inhibitor 44
CC(C(=O)Nc1cc([N+](=O)[O-])ccc1Cl)N1CCN(c2ccc(O)cc2)CC1 (centres undefined)	M18AAP inhibitor 28.9
CCN(C(=O)COC(=O)C1CCN(S(=O)(=O)c2c(Cl)cccc2Cl)CC1)C1CCCCC1	none (no result: zVAD death inh, p97 inhibitor, Wee1 degr inh, TNF death inh, RBBP9 inhibitor)
O=C(Nc1ccc(N2CCCCC2)cc1)c1ccc2ccccc2n1	none
COc1ccc(C(=O)N/N=C(\CCC(=O)O)c2ccc(C(C)(C)C)cc2)cc1OC	none
Cc1ccccc1CN(C)CC(=O)NC(C)CCc1ccccc1 (centres undefined)	none
O=c1[nH]n(-c2cccc3cccnc23)c(=O)c2ccccc12	none
CSc1ccc(/C=N/Nc2nc(C)cc(C)n2)cc1	none
CCCC12CN3CCN(CC(C3)/C1=N\NC(=O)c1ccc(F)cc1)C2	none
O=C(CN1C(=O)NC2(CCCc3ccccc32)C1=O)NCc1ccc(Cl)cc1Cl (centres undefined)	none (no result: zVAD death inh, p97 inhibitor, Wee1 degr inh, TNF death inh, RBBP9 inhibitor)
O=C(Cc1ccc(F)cc1)Nc1nnc(-c2ccc(F)cc2)o1	none (no result: zVAD death inh, p97 inhibitor, Wee1 degr inh, TNF death inh, RBBP9 inhibitor)
C(=C\c1ccccc1)/C=N/Nc1nc2ccccc2s1	none
O=S(=O)(c1ccc(Cl)s1)N1CCCc2cccc(O)c21	Wee1 degr inh 9.2
CC1CCN(c2ccccc2NC(=O)c2ccc(F)cc2)CC1	Wee1 degr inh 9.5
COCCn1nnnc1CN(Cc1cccnc1)Cc1cc2cc(OC)ccc2[nH]c1=O	M18AAP inhibitor 29
N#CC1=C(N)SC(N)=C(C#N)C1c1ccc(C(F)(F)F)cc1	none
N#CC1=C(N)SC(N)=C(C#N)C1c1ccc([N+](=O)[O-])cc1	Wee1 degr inh 10
CC(=O)/C(=C\N(C)C)Sc1ccc(Cl)cc1	Wee1 degr inh 9.1
Cc1ccc(NC(=O)c2cc3c(=O)oc4ccc(C)cc4c3s2)nc1	none
COc1ccc(NC(=O)c2ccc(Cn3cc(Cl)cn3)cc2)cc1	none
COc1ccc(CCN2CC(C(=O)NCCc3cnn(C)c3)CCC2=O)cc1 (centres undefined)	none (no result: zVAD death inh, p97 inhibitor, Wee1 degr inh, TNF death inh, RBBP9 inhibitor)
COc1ccc2nc3cc(Cl)ccc3c(Nc3cc(CN4CCCC4)c(O)c(CN4CCCC4)c3)c2n1	M18AAP inhibitor 28 (no result: zVAD death inh, p97 inhibitor, Wee1 degr inh, TNF death inh, RBBP9 inhibitor)
CC(C)C(=O)Nc1ccc(N2CCCC2)c(Cl)c1	none
CC1(C)Oc2ccc3ccc(=O)oc3c2-c2cnoc21	none
CC(C)CC(=O)Nc1cc([N+](=O)[O-])ccc1Cl	none
Cc1cc2cc(CCNC(=O)CCc3ccccc3)c(=O)[nH]c2cc1C	none (no result: zVAD death inh, p97 inhibitor, Wee1 degr inh, TNF death inh, RBBP9 inhibitor)

Compound activity: PubChem BioAssay, several laboratories
